# UPR XBP1 act – activators of adaptive arm of unfolded protein response (XBP1). 0.33% of 330,000 active. activation, % at 20 µM. AID 463104. CHO-XBP1 luciferase reporter, IRE1-XBP1 UPR activation, luminescence; percent of tunicamycin response, DMSO as zero;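 active = versus positive control, 20 µM dose yields 30% or more activation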;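 also: 100% = tunicamycin at 10 µg/mL and 0% = DMSO only wells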
#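 assay system = CHO-XBP1 luciferase reporter cells | amount = 1000 cells/well | buffer or medium = F12 plus 10% FBS | compound dosing = single point, 20 µM final compound, 1% DMSO | incubation = 16-18 h cell attachment at 37 °C, then 6 h compound exposure | detection = Steady-Glo luminescence read | controls = tunicamycin 10 µg/mL and vehicle-only wells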
# Apaf1 inhib – blocks human Apaf-1 apoptosome activity; inhibition, % at 20 µM; O14727; 0.71% of 330,000 active; reconstituted apoptosome caspase-3 activity, DEVD-Rh110 fluorescence; active = inhibition of at least 40% at 20 µM;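 also: plate controls were DMSO wells for no effect and DEVD-CHO caspase inhibitor wells for full effect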
#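 System – cell-free apoptosome with Apaf-1, procaspase-3 and caspase-9 · Buffer or medium – pH 7.5 Hepes buffer with CHAPS, BSA, DTT · Also added – cytochrome c with DEVD-Rh110 · Times – 30 min compound preincubation, 50 min activation, room temperature · Technique – Rh110 fluorescence intensity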
# Mdm2 MdmX PPI – disrupts the human Mdm2-MdmX interaction. inhibition, % at 8 µM. SaOS-2 split-luciferase Mdm2/MdmX complementation, luminescence. O15151+Q00987. 3% of 330,000 active;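 active = inhibition of at least 50% at 8 µM in the primary screen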
# Target sequence (O15151 whole entry, looked up): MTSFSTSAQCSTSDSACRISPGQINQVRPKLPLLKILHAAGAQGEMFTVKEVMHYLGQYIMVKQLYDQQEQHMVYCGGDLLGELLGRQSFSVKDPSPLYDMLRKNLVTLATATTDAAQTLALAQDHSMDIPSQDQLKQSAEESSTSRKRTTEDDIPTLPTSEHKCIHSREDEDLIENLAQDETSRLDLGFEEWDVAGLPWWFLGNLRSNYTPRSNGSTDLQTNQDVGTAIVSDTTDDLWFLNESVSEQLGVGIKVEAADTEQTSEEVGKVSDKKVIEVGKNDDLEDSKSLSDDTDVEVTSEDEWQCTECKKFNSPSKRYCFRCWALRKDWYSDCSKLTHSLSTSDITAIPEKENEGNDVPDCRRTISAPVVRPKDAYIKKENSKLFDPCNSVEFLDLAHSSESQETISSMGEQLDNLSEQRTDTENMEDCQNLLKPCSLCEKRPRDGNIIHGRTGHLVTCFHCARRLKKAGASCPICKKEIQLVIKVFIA
# Target sequence (Q00987 whole entry, looked up): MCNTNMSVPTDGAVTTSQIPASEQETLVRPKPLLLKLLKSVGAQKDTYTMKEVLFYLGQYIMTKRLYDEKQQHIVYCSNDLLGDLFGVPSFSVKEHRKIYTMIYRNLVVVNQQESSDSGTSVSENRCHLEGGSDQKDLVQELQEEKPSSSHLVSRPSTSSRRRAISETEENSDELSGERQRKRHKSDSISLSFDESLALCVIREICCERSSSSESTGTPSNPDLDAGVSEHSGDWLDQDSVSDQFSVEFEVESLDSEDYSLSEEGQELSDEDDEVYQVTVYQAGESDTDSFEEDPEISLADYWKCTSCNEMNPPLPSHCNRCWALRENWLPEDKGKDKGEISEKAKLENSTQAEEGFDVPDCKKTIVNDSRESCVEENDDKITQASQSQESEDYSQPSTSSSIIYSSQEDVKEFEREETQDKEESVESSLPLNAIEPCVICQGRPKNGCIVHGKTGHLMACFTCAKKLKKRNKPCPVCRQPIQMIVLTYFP
# UBC13 inh – blocks human UBC13 polyubiquitin chain formation | P61088 | TR-FRET | inhibition, % at 20 µM | 0.47% of 330,000 active; in the data active = inhibition above about 45%, passing the limit was not always enough
# CHOP UPR activ – activators of apoptotic arm of unfolded protein response (CHOP) | CHO-CHOP luciferase reporter, UPR activation, luminescence; percent of tunicamycin response over DMSO baseline | activation, % at 10 µM | 0.34% of 330,000 active | AID 449763;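 active = at 10 µM dose, activation of 40% or more, normalized to positive control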;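 also: 100% = tunicamycin at 10 µg/mL and 0% = DMSO alone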
#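 System: CHO-CHOP luciferase reporter cell line | Buffer or medium: F12 medium containing 10% fetal bovine serum | Doses: One dose, 10 µM in 0.5% DMSO | Times: 6 h compound exposure at 37 °C after overnight seeding | Signal: Luciferase luminescence | Read-out: % activation vs tunicamycin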
# Mdm2-MdmX conf – human Mdm2/MdmX binding inhibition, confirmed. shares compounds with Mdm2 MdmX PPI. luminescent assay. inhibition, % at 8 µM. 55% of 10,000 active. AID 489028; in the data active = inhibition above about 40%
# Full FLuc ctr – inhibits full-length luciferase, flagging false Mdm2/MdmX hits; SaOS-2 full-length luciferase counterscreen, luminescence; shares compounds with Mdm2 MdmX PPI; 77% of 6,200 active; inhibition, % at 8 µM; AID 504607;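 active = mean inhibition at 8 µM reaching about 37%, which flags the compound as non-specific, limit read from the data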;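 also: p53-null SaOS-2 cells with luciferase driven by a doxycycline-inducible promoter; compound on cells about two nights before reading with doxycycline added after day one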
# Starred values were filed as active, the others as inactive; · = not tested or not shown. Rows were chosen to be rich in hits. Some 4.1% of all compounds tested hit in one or more screens of this group.
SMILES,UPR XBP1 act,Apaf1 inhib,Mdm2 MdmX PPI,UBC13 inh,CHOP UPR activ,Mdm2-MdmX conf,Full FLuc ctr
S=c1[nH]nc(-c2ccncc2)n1/N=C/c1cn(-c2ccccc2)nc1-c1ccc(Cl)cc1,7.5,-59.2,10.8,-13.4,2.3,·,·
CC(=O)Nc1nc(-c2ccccc2)c(-c2ccccc2)o1,0.6,4.7,7.4,3.6,-2.6,·,·
Cc1ccc(Cn2c(C(CO)Nc3nc(-c4ccc(F)cc4)cs3)nc3ccccc32)cc1 (stereo unspecified),-2.3,35.6,60.3*,1.2,1.5,29.1,·
COc1ccc(S(=O)(=O)N2c3ccccc3NC(=O)CC2C)cc1 (stereo unspecified),-4.4,-0.8,4.7,-10.2,1.9,·,·
O=C(NC(Cc1ccccc1)C(=O)O)/C(=C/c1ccc(Cl)cc1)NC(=O)c1ccco1 (stereo unspecified),-0.3,1.6,-8.1,8.1,2.6,·,·
O=C(c1cnn2c1NC(c1ccco1)CC2C(F)(F)F)N1CCN(c2cccc(Cl)c2)CC1 (stereo unspecified),-4.4,20.9,58.9*,-2.0,-2.3,51.0*,55.9*
Cc1oc(-c2cccc(Cl)c2)nc1CN1CCC(C(=O)NCCCN2CC(C)CC(C)C2)CC1 (stereo unspecified),7.4,8.2,99.7*,23.1,10.1,98.4*,52.7*
CCCCN1C(=N)N([C@@H](CCC)CN2CCC[C@H]2CN2C(N)=NC[C@@H]2Cc2ccccc2)C[C@H]1[C@H](C)CC,-0.5,34.0,-10.9,37.0,0.3,·,·
CCOc1cc(C(c2c(C)[nH][nH]c2=O)c2c(C)[nH][nH]c2=O)ccc1OCc1ccc([N+](=O)[O-])cc1,-1.4,27.1,-4.0,-4.2,0.5,·,·
CC(C)=CCC/C(C)=C/CNC(=O)C[C@H]1C[C@H](C(=O)N(C(C)C)C(C)C)[C@@]2(C)c3[nH]c4ccc(Cl)cc4c3CCN2C1=O,11.2,30.9,51.4*,·,4.7,1.3,·
COc1ccc(N2CCN(C(=O)c3oc4ccccc4c3NC(=O)Cc3ccc(OC)c(OC)c3)CC2)cc1,-4.0,17.7,25.3,2.0,0.1,·,·
Clc1ccc2oc3c(Cl)ncnc3c2c1,1.4,-7.0,71.1*,-42.6,0.9,4.3,·
COCCNC(=O)c1oc2ccc3c(c2c1C)C(O)CC(C)(C)O3 (stereo unspecified),-0.1,1.8,0.0,11.4,-0.1,·,·
CC(O)CNCCNCc1c(OCc2ccccc2)ccc2ccccc12 (stereo unspecified),0.5,-4.4,31.1,16.3,-0.1,·,·
CC(/C=N\Nc1nnc2c(n1)[nH]c1c(C)cccc12)=C\c1ccco1,4.2,2.5,90.8*,-60.8,0.8,40.4*,57.2*
CN(C)CCNc1ncnc2c1sc1nc(N3CCOCC3)c3c(c12)CC(C)(C)SC3,9.1,7.8,70.2*,32.7,1.6,44.5*,75.2*
Oc1ccccc1N=Nc1nc(-c2ccccc2)c(-c2ccccc2)[nH]1,0.0,13.7,86.5*,-177.1,6.5,86.0*,49.7*
CCCn1nc(C(=O)NNC(=O)CCCOc2ccc(OC)cc2)c2ccccc2c1=O,-0.6,14.1,1.0,2.2,-1.2,·,·
COc1cc(OC)c(OC)cc1CCC(C)NCCC(c1ccccc1)c1ccccc1 (stereo unspecified),1.4,16.2,63.8*,13.9,-0.3,50.2*,59.5*
Cc1cc(C)c(C)c(S(=O)(=O)N2CCC(C(=O)NNC(=O)c3ccccc3O)CC2)c1C,-2.1,0.7,66.5*,3.8,-1.3,65.5*,45.2*
CN(C1CCCC1)C1CCN(C(=O)CNC(=O)/C=C/c2ccccc2)CC1,0.2,-6.0,-32.2,4.7,-0.5,·,·
CCN(CC)c1ccc(/C=N/NC(=O)c2c(Cl)cnn2C)c(O)c1,2.1,10.7,70.9*,-17.6,-0.9,81.1*,26.9
C[C@H](CO)N1C[C@H](C)[C@@H](CN(C)S(=O)(=O)c2cccs2)Oc2ccc(NC(=O)Nc3ccc(C(F)(F)F)cc3)cc2C1=O,-1.2,8.4,67.9*,-4.1,2.7,-2.4,·
CC(C)=CCc1c2c(c(O)c3c(=O)c4c(oc13)-c1cc(O)c(O)cc1OC4C=C(C)C)C=CC(C)(C)O2 (stereo unspecified),-2.5,8.5,82.8*,-109.9,0.6,41.9*,34.4
COC(=O)C(=O)C/C(=N/Nc1ncnc2ccccc12)c1ccc(Cl)cc1,-2.5,7.9,16.4,-34.7,1.6,·,·
Nc1nc(N)nc(-c2ccccc2)n1,-0.4,-3.0,-14.2,8.9,-0.3,·,·
O=C(NCc1ccccc1)c1ccc(CN2CCC(Cc3ccccc3)CC2)cc1,-2.8,15.2,53.9*,11.4,-0.4,28.3,·

# Screening data as filed in PubChem.
